Experimental data of several laboratories.
Target: SRSF protein kinase 3 (SRPK3, Homo sapiens, UniProt Q9UPE1)

| Compound | test | setting | quantity | value |
| --- | --- | --- | --- | --- |
| CC#CC(=O)N1CCC[C@H]1c1nc(-c2ccc(C(=O)Nc3ccccn3)cc2)c2c(N)nccn12 | enzyme activity, inhibitor | 1 µM | inhibition | 0% |
| CN1CCN(C(=O)c2ccc(NC(=O)Nc3ccc(N(C)c4ccnc(Nc5ccc(CS(C)(=O)=O)cc5)n4)cc3)cc2)CC1 | binding | 1 µM | remaining binding | 7.7% |
| C#Cc1cnc(Nc2ccnc(CO)c2)nc1Nc1ccccc1S(C)(=O)=NC#N (centres unmarked) | cell-free assay | 1 µM | remaining signal | 47% |
| CC(C)S(=O)(=O)c1ccc2nccc(Nc3ccc4sc(C5CCCC5)nc4c3)c2c1 | enzyme activity, inhibitor | 1 µM | activity vs control | 110% |
| N#Cc1ccc(NC(=O)Nc2ccccc2)cc1 | cell-free assay, competition with immobilised ligand | 25 µM | inhibition | 90.3% |
| C=CC(=O)N1CCC[C@@H](n2nc(-c3ccc(Oc4ccccc4)cc3)c3c(N)ncnc32)C1 | enzyme activity, inhibitor | 1 µM | inhibition | 16% |
| CCCCC(=O)Nc1ccc(-c2ccc3ncn(CCC)c(=O)c3c2)cn1 | binding, competition with immobilised ligand | 0.5 µM | remaining binding | 92% |
| Cc1ccc(NC(=O)c2ccnc(C(F)(F)F)c2)cc1-c1cc(OCCO)nc(N2CCOCC2)c1 | binding | 1 µM | remaining binding | 93% |
